Laboratory results: ChEMBL document CHEMBL1141647, “Novel ofloxacin derivatives: synthesis, antimycobacterial and toxicological evaluation” (Bioorg Med Chem Lett, 2008)
In brackets after ≈: the same amount, converted by molar mass.

Assays:
[1] = system: Mycobacterium tuberculosis; assay: Antimycobacterial activity against Mycobacterium tuberculosis ATCC 35801 infected CD1 mouse lungs assessed as viable organisms at 25 mg/kg, ip after 35 days relative to control; format: functional; details: route intraperitoneal
Procedure, shortened: (§1)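 CD-1 mice infected intravenously with M. tuberculosis ATCC 35801; intraperitoneal treatment started 10 days after inoculation and continued for 10 days. At 35 days postinfection, spleens and right lungs were removed aseptically and viable organisms counted (log CFU). Counts were compared with vehicle-treated controls.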

[2] = system: Mycobacterium tuberculosis; assay: Antimycobacterial activity against Mycobacterium tuberculosis ATCC 35801 infected CD1 mouse spleen assessed as viable organisms at 25 mg/kg, ip after 35 days relative to control; format: functional; details: route intraperitoneal; procedure, shortened: as §1
Vero = assay: Cytotoxicity against african green monkey Vero cells after 72 hrs by MTT assay; format: cell-based; details: Chlorocebus sabaeus
Procedure, shortened: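 Vero cells exposed for 72 h; tested up to 62.5 µg/mL. Viability was read as cellular conversion of MTT to formazan, and IC50 was reported in µM.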

[3] = system: Mycobacterium tuberculosis; assay: Antimycobacterial activity against Mycobacterium tuberculosis H37Rv by agar dilution method; format: functional
Procedure, shortened: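 MIC99 was taken as the lowest concentration giving complete inhibition of bacterial growth.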

[4] = system: Mycolicibacterium smegmatis; assay: Antimycobacterial activity against Mycobacterium smegmatis ATCC 14468 by agar dilution method; format: functional
Procedure, shortened: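 MC² (M. smegmatis) growth inhibition; MIC99 taken as the lowest concentration giving complete inhibition of bacterial growth, in µM.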

NNC(=O)c1ccncc1 [ISONIAZID]
Log10 cfu [1]: 5.86
Log10 cfu [2]: 4.71
IC50 (Vero): > 456 µM
MIC99 [3]: 0.36 µM (≈ 0.0494 µg/mL)
MIC99 [4]: 45.6 µM (≈ 6.25 µg/mL)
